# Results: PubChem BioAssay
# Activity calls are given as the source filed them.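 The calls were made as follows, unless noted: active = viability at or below 10% of carrier control in both of two separate runs; inconclusive = viability at or below 10% in only one of the two runs; inactive = the rest.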
# Legend:
# [1] = reducers of endogenous Her2 protein level, primary screen, SKBR3 breast tumor cells, AlphaScreen, ATP viability (AID 461;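 active = Her2 level under about 52% in both replicate screens, with viability over 70% of control, limit read from the data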;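 as to Her2 level: lower value means less Her2 protein in the cells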;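 as to viability: percent of carrier control wells set as 100% viability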); settings: 18-24 h, measured here: SKBR3 viability, ATP luminescence, at 10 µM
# [2] = target: Receptor tyrosine-protein kinase erbB-2 (Homo sapiens) (UniProt P04626); assay: as above; settings: 18-24 h, at 10 µM, stronger effect = lower value
# [3] = SK-BR-3 cell growth inhibitors, pilot screen, 24 h, human (AID 572); settings: SK-BR-3 viability, CellTiter-Glo luminescence, at 10 µM, stronger effect = lower value;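 also: compound exposure lasted between 18 and 24 h rather than exactly 24 h; 100% = carrier-treated control wells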
# [4] = HUVEC growth inhibition – cell-based, human, primary screen (AID 575;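 active = viability at or below 30% in both replicate assays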;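 also: 100% = median of untreated cell wells with 0.1% DMSO on each plate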); settings: HUVEC proliferation, CellTiter-Glo luminescence, 72 h; at 10 µM; stronger effect = lower value
# Method in brief: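 Test system: HUVEC primary cells. Quantity: 1250 endothelial cells in each well. Dosing: single-point 10 µM, DMSO 0.1% final. Incubation: 72 h treatment at 37 °C. Measured by: CTG luminescence. Control set: DMSO cell controls and MePR drug controls. Plate: collagen-coated 384-well format.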
# [5] = growth inhibitors of H69AR lung tumor, primary screen, human, duplicate replicates (AID 580;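 active = viability at or under a set limit in both replicates, limit being median viability minus 3 SD, cut at about 48% in these data, passing the limit was not always enough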;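 also: 100% = mean luminescence of untreated wells and 0% = no signal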); settings: H69AR lung tumor cells viability, ATP luminescence, 72 h; at 10 µM; stronger effect = lower value
# [6] = reversal of MRP1-mediated doxorubicin resistance, pilot screen, H69AR cells, doxorubicin co-treatment (AID 601;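 active = viability loss from added drug above about 55%, and viability with drug at most 40%, in both replicates, limit read from the data, passing the limit was not always enough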); settings: CellTiter-Glo, 72 h, at 10 µM; for differential viability (reversal): stronger effect = higher value
# [7] = 384-well plate pilot, post-Golgi transport modulator project, inhibition of yeast transport mutant growth (AID 636; in the data active = inhibition above about 31%); settings: absorbance 615 nm, about 18 h, stronger effect = higher value
# [8] = growth suppression of yeast trafficking mutant, preliminary HTS, modulators of trafficking downstream of Golgi apparatus project, 1536-format plate, OD 615 nm (AID 637; in the data active = inhibition above about 30%); settings: yeast transport mutant growth, absorbance 615 nm, 18 h; stronger effect = higher value
# [9] = H69AR cells + 2 uM doxorubicin, measured here: viability with 2 uM doxorubicin, stronger effect = lower value
# [10] = H69AR cells, compound alone cytotoxicity
# Sequence of Receptor tyrosine-protein kinase erbB-2 (Homo sapiens) (P04626 whole entry, looked up): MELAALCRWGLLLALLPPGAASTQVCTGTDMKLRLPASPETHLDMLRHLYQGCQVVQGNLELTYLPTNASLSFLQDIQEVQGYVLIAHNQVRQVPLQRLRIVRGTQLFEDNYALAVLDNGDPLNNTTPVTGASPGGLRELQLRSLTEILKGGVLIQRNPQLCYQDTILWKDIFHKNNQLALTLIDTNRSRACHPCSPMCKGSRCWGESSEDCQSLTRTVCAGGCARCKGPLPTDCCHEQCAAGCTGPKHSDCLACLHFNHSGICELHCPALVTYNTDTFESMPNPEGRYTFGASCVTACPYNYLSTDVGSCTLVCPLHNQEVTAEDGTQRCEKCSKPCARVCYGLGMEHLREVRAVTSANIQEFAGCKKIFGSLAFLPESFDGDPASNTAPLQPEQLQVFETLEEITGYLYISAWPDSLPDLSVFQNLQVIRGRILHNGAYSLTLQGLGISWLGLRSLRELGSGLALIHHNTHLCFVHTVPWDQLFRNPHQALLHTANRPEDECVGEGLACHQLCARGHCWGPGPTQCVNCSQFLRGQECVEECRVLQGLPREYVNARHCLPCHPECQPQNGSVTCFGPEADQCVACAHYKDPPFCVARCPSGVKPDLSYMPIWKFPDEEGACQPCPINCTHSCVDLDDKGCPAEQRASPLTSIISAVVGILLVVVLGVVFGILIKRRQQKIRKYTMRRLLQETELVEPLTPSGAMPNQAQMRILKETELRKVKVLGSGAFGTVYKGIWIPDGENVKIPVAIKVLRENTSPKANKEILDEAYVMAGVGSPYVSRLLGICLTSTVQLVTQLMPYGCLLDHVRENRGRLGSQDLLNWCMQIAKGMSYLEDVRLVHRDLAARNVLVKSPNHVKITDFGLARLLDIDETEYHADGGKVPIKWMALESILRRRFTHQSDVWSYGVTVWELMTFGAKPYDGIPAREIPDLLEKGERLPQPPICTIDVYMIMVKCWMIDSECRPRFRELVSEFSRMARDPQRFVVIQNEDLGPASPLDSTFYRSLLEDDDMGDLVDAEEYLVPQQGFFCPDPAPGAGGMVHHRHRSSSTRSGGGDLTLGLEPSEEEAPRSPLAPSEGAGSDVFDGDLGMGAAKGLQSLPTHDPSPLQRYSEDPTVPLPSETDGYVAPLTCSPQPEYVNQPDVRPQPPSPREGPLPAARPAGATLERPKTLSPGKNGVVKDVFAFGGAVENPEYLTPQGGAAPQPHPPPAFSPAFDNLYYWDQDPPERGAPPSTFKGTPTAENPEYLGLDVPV
Compound,viability [1],Her2 level [2],viability [3],viability [4],viability [5],differential viability (reversal) ([6]; H69AR cells + 2 uM doxorubicin),"viability [6, 9]","viability [6, 10]",inhibition [7],inhibition [8]
COc1ccc(-n2ncc3c(=O)n(CC(=O)OCc4ccccc4)cnc32)cc1,83%,104% (inactive),83% (inactive),99.1% (inactive),97.8% (inactive),12% (inactive),85.8%,97.8%,0% (inactive),0.5% (inactive)
Oc1cnc2ccccc2c1CN1CCOCC1,98.5%,92% (inactive),98.5% (inactive),113% (inactive),101% (inactive),-2.39% (inactive),104%,101%,-3.16% (inactive),-0.16% (inactive)
COc1ccc(N2CCN(C(c3cccc(OC)c3OC)c3nnnn3C3CCCC3)CC2)cc1 (stereo not given),88%,121% (inactive),88% (inactive),94.4% (inactive),88.5% (inactive),-0.405% (inactive),88.9%,88.5%,4.61% (inactive),-2.06% (inactive)
CCOC(=O)c1cccc(NC(=O)CS(=O)(=O)Cc2nc(-c3cccc(OC)c3)oc2C)c1,99.5%,79% (inactive),99.5% (inactive),95.2% (inactive),85.3% (inactive),-7.47% (inactive),92.8%,85.3%,-7.87% (inactive),-6.61% (inactive)
CCn1nc(C(=O)OCC(=O)c2cc(C)n(Cc3cccs3)c2C)c2ccccc2c1=O,93.5%,93% (inactive),93.5% (inactive),84.1% (inactive),83.6% (inactive),-9.39% (inactive),93%,83.6%,-3.2% (inactive),26.6% (inactive)
O=S(=O)(NCc1ccccc1)c1ccc2c(c1)OCCO2,124%,110% (inactive),124% (inactive),97.1% (inactive),76.8% (inactive),-7.4% (inactive),84.2%,76.8%,-3.9% (inactive),-2.7% (inactive)
COc1ccc(-n2c(SCC(=O)c3c(N)n(C)c(=O)n(C)c3=O)nc3ccccc32)cc1,105%,71.5% (inactive),105% (inactive),90% (inactive),98.5% (inactive),12.6% (inactive),86%,98.5%,-4.73% (inactive),1.9% (inactive)
CN(C)CCCNC(=O)c1ccc(CN(c2ccccc2)S(C)(=O)=O)cc1,97.5%,96% (inactive),97.5% (inactive),86.4% (inactive),92.1% (inactive),3.06% (inactive),89%,92.1%,0.91% (inactive),-7.87% (inactive)
CCOC(=O)C1=C(c2ccccc2)Nc2nc(C)nn2C1c1cccc(OC)c1OC (stereo not given),111%,130% (inactive),111% (inactive),90.6% (inactive),90.2% (inactive),36.8% (inactive),53.4%,90.2%,-2.24% (inactive),-0.66% (inactive)
CS(=O)(=O)c1ccc2nc(NC(=O)C3C4C=CC(C4)C3C(=O)O)sc2c1 (stereo not given),96%,154% (inactive),96% (inactive),101% (inactive),104% (inactive),13.3% (inactive),90.3%,104%,-2.5% (inactive),-12.8% (inactive)
O=c1[nH]c2sc3c(c2c2nncn12)CCCC3,136%,114% (inactive),136% (inactive),76.4% (inactive),100% (inactive),7.53% (inactive),92.7%,100%,-6.16% (inactive),2.54% (inactive)
O=C1CCCCCN1CSc1nc2ccccc2s1,123%,101% (inactive),123% (inactive),80.5% (inactive),88% (inactive),4.73% (inactive),83.3%,88%,-5.45% (inactive),-2.62% (inactive)
CCC(C)NC(=O)c1ccccc1NC(=O)C(C)N(c1ccccc1)S(C)(=O)=O (stereo not given),93%,102% (inactive),93% (inactive),89.5% (inactive),94.5% (inactive),-7.6% (inactive),102%,94.5%,-4.19% (inactive),5.57% (inactive)
CCCCc1ccc(NC(=O)c2c(C)noc2C)cc1,105%,94.5% (inactive),105% (inactive),96% (inactive),89.4% (inactive),0.065% (inactive),89.3%,89.4%,-3.68% (inactive),4.43% (inactive)
